Published values gathered from unrelated publications.
Target: Eukaryotic translation initiation factor 2-alpha kinase 1 (EIF2AK1, Homo sapiens, UniProt Q9BQI3)

`O=C(Nc1c[nH]nc1C(=O)NC1CCNCC1)c1cc(F)cc(F)c1` gave a remaining binding of 91% (binding; competition with immobilised ligand; 1 µM).
With `FC(F)(F)Oc1cccc(-c2cnc3ccc(-c4ccncc4)nn23)c1` the remaining binding was 88% (cell-free assay; competition with immobilised ligand; 5 µM).
The remaining binding of `FC(F)(F)c1ccc2c(c1)nc(-c1cccnc1)n2C1CC1` is reported as 100% (cell-free assay; competition with immobilised ligand; 1 µM).
`COc1cnc(Nc2cccc(S(N)(=O)=O)c2)nc1N1CCN(c2ccccc2)CC1` gave a remaining binding of 100% (binding; competition with immobilised ligand; 1 µM).
The remaining binding of `c1cncc(-c2cccc(Nc3nccc(NC4CCCCC4)n3)c2)c1` is reported as 87% (binding; competition with immobilised ligand; 10 µM).
The remaining binding of `O=C(NCCCN1CCOCC1)c1ccc(Nc2nccc(-c3cc4ccccc4s3)n2)cc1` is reported as 100% (binding; competition with immobilised ligand; 1 µM).
`CN(CCCC(F)(F)F)c1nccc(-c2cnn3ncccc23)n1` has a remaining binding of 100% (binding; 1 µM).
With `O=C(NCc1ncc(C(F)(F)F)cc1Cl)c1ccc2c(c1)C1(CCS(=O)(=O)CC1)[C@H](C1CC1)N2S(=O)(=O)c1ccc(F)cc1` the remaining binding was 86% (cell-free assay; competition with immobilised ligand; 1 µM).
For `CN(C)c1nccc(-c2cnn3ncccc23)n1`, the remaining binding was 100% (binding; 1 µM).
With `O=C(c1ccc(Nc2ncc(Cl)c(-c3ccc(Cl)s3)n2)cc1)N1CCC(N2CCCC2)CC1` the remaining binding was 86% (binding; competition with immobilised ligand; 1 µM).
`CS(=O)(=O)c1cc(C2(NC(=O)c3cncc4c3cnn4-c3ccc(F)cc3)CC2)ccn1` has a remaining binding of 73% (cell-free assay; competition with immobilised ligand; 1 µM).
`CN(C)c1nccc(-c2cnc3ncccn23)n1` has a remaining binding of 69% (binding; 1 µM).
The remaining binding of `C[C@@H](c1ccc(-n2cnc3c(N)ncnc32)cc1)N1CCc2nn(C)c(Cc3ccccc3)c2C1=O` is reported as 66% (binding; competition with immobilised ligand; 0.1 µM).
For `O=C(c1ccc(Nc2ncc(Cl)c(-c3cc4ccccc4s3)n2)cc1)N1CCC(N2CCCC2)CC1`, the remaining binding was 90% (binding; competition with immobilised ligand; 1 µM).
With `CN(c1nccc(-c2cnn3ncccc23)n1)C1CC1` the remaining binding was 100% (binding; 1 µM).
The remaining binding of `CNC(=O)[C@@H]1CC[C@@H](n2c(-c3ccc4cnccc4c3)nc3ccc(C(=O)NCc4cccc(C(N)=O)c4)cc32)C1` is reported as 100% (binding; competition with immobilised ligand; 1 µM).
`CO[C@@H](C)c1c(Nc2ccc([C@H](N(C)C(=O)C3CCS(=O)(=O)CC3)C(F)(F)F)cc2)cnc2cc(Cl)nn12` gave a remaining binding of 100% (cell-free assay; competition with immobilised ligand; 1 µM).
For `N[C@H]1CCN(c2nccc(-c3cnn4ncccc34)n2)C1`, the remaining binding was 78% (binding; 1 µM).
`C[C@@H](c1cccc(C#N)c1)n1cc(Cl)cc(C(N)=O)c1=N` has a remaining binding of 95% (cell-free assay; competition with immobilised ligand; 1 µM).
The remaining binding of `C[C@@H]1CCN(c2nccc(-c3cnn4ncccc34)n2)C1` is reported as 79% (binding; 1 µM).
`CC(=O)C1=C(C)N(c2cccc(C(F)(F)F)c2)C(=O)N[C@@H]1c1ccc(C#N)nc1` gave a remaining binding of 100% (cell-free assay; competition with immobilised ligand; 1 µM).
`COc1ncc2cc3ccccc3nc2c1C#N` has a remaining binding of 100% (cell-free assay; competition with immobilised ligand; 5 µM).
